Source: ChEMBL document CHEMBL1157912, “Impact of nature and length of linker incorporated in agonists on toll-like receptor 9-mediated immune responses” (J Med Chem, 2010)

Biological target: T1, Toll-like receptor 9 (Mus musculus) (UniProt Q9EQU3)
T1 sequence (whole entry): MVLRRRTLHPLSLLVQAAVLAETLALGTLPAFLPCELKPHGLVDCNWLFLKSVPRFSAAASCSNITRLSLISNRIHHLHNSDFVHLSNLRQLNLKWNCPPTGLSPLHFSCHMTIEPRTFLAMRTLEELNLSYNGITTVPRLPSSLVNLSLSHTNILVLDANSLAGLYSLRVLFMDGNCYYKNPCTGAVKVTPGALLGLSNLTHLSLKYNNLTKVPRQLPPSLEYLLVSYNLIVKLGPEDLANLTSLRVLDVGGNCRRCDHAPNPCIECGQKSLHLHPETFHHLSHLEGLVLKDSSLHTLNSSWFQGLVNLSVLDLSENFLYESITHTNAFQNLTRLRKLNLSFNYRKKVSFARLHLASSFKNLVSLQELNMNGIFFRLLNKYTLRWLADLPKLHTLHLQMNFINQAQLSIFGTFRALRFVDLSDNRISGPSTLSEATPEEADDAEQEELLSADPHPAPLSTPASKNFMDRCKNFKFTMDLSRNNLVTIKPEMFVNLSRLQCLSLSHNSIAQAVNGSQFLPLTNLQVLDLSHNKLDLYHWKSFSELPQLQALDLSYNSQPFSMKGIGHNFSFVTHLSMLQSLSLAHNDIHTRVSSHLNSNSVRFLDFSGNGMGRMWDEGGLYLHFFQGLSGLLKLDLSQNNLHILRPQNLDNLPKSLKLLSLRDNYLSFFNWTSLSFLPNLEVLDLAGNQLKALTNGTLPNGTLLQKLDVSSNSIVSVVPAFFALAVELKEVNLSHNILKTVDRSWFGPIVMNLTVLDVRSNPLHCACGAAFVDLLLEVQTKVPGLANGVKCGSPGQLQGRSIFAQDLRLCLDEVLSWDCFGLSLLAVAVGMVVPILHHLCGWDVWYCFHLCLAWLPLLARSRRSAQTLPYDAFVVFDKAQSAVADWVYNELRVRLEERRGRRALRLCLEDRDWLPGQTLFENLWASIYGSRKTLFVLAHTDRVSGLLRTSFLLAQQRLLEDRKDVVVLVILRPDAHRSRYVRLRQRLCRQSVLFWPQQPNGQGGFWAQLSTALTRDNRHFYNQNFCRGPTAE
Experiment: Activation of mouse TLR9 expressed in HEK293 cells assessed as induction of NF-kappaB activity after 18 hrs by SEAP assay
Type: cell-based
Outline: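 HEK293 cells stably expressing mouse TLR9 were grown in DMEM with 10% heat-inactivated FBS. At 80% confluence they were transiently transfected with a SEAP reporter plasmid (100 ng/well, lipofectamine) for 6 h. Medium was then replaced and agonists were added for 18 h. Supernatant SEAP was read with QuantiBlue substrate at 620-645 nm. Results are expressed as fold NF-κB activity over PBS control.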

| Structure (SMILES) | Activity |
| --- | --- |
| Cc1cn([C@H]2C[C@H](O[C@H]3C[C@@H](O)C[C@@H](OP(=O)(S)O[C@H]4C[C@H](n5cc(C)c(=O)[nH]c5=O)O[C@@H]4COP(=O)(S)O[C@H]4[C@@H](O)[C@H](n5ccc(N)nc5=O)O[C@@H]4COP(=O)(S)O[C@H]4C[C@H](n5cc(C)c(=O)[nH]c5=O)O[C@@H]4COP(=O)(S)O[C@H]4C[C@H](n5cc(C)c(=O)[nH]c5=O)O[C@@H]4COP(=O)(S)O[C@H]4C[C@H](n5ccc6c(=O)[nH]c(N)nc65)O[C@@H]4COP(=O)(S)O[C@H]4[C@@H](O)[C@H](n5ccc(N)nc5=O)O[C@@H]4COP(=O)(S)O[C@H]4C[C@H](n5cc(C)c(=O)[nH]c5=O)O[C@@H]4COP(=O)(S)O[C@H]4[C@@H](O)[C@H](n5cnc6c(=O)[nH]c(N)nc65)O[C@@H]4COP(=O)(S)O[C@H]4C[C@H](n5cc(C)c(=O)[nH]c5=O)O[C@@H]4COP(=O)(S)O[C@H]4[C@@H](O)[C@H](n5ccc(N)nc5=O)O[C@@H]4COP(=O)(S)O[C@H]4C[C@H](n5cc(C)c(=O)[nH]c5=O)O[C@@H]4CO)C3)[C@@H](COP(=O)(S)O[C@H]3[C@@H](O)[C@H](n4ccc(N)nc4=O)O[C@@H]3COP(=O)(S)O[C@H]3C[C@H](n4cc(C)c(=O)[nH]c4=O)O[C@@H]3COP(=O)(S)O[C@H]3C[C@H](n4cc(C)c(=O)[nH]c4=O)O[C@@H]3COP(=O)(S)O[C@H]3C[C@H](n4ccc5c(=O)[nH]c(N)nc54)O[C@@H]3COP(=O)(S)O[C@H]3[C@@H](O)[C@H](n4ccc(N)nc4=O)O[C@@H]3COP(=O)(S)O[C@H]3C[C@H](n4cc(C)c(=O)[nH]c4=O)O[C@@H]3COP(=O)(S)O[C@H]3[C@@H](O)[C@H](n4cnc5c(=O)[nH]c(N)nc54)O[C@@H]3COP(=O)(S)O[C@H]3C[C@H](n4cc(C)c(=O)[nH]c4=O)O[C@@H]3COP(=O)(S)O[C@H]3[C@@H](O)[C@H](n4ccc(N)nc4=O)O[C@@H]3COP(=O)(S)O[C@H]3C[C@H](n4cc(C)c(=O)[nH]c4=O)O[C@@H]3CO)O2)c(=O)[nH]c1=O (stereo partly drawn) | Dose-dependent effect |
| Cc1cn([C@H]2C[C@H](OCC(O)COP(=O)(S)O[C@H]3C[C@H](n4cc(C)c(=O)[nH]c4=O)O[C@@H]3COP(=O)(S)O[C@H]3[C@@H](O)[C@H](n4ccc(N)nc4=O)O[C@@H]3COP(=O)(S)O[C@H]3C[C@H](n4cc(C)c(=O)[nH]c4=O)O[C@@H]3COP(=O)(S)O[C@H]3C[C@H](n4cc(C)c(=O)[nH]c4=O)O[C@@H]3COP(=O)(S)O[C@H]3C[C@H](n4ccc5c(=O)[nH]c(N)nc54)O[C@@H]3COP(=O)(S)O[C@H]3[C@@H](O)[C@H](n4ccc(N)nc4=O)O[C@@H]3COP(=O)(S)O[C@H]3C[C@H](n4cc(C)c(=O)[nH]c4=O)O[C@@H]3COP(=O)(S)O[C@H]3[C@@H](O)[C@H](n4cnc5c(=O)[nH]c(N)nc54)O[C@@H]3COP(=O)(S)O[C@H]3C[C@H](n4cc(C)c(=O)[nH]c4=O)O[C@@H]3COP(=O)(S)O[C@H]3[C@@H](O)[C@H](n4ccc(N)nc4=O)O[C@@H]3COP(=O)(S)O[C@H]3C[C@H](n4cc(C)c(=O)[nH]c4=O)O[C@@H]3CO)[C@@H](COP(=O)(S)O[C@H]3[C@@H](O)[C@H](n4ccc(N)nc4=O)O[C@@H]3COP(=O)(S)O[C@H]3C[C@H](n4cc(C)c(=O)[nH]c4=O)O[C@@H]3COP(=O)(S)O[C@H]3C[C@H](n4cc(C)c(=O)[nH]c4=O)O[C@@H]3COP(=O)(S)O[C@H]3C[C@H](n4ccc5c(=O)[nH]c(N)nc54)O[C@@H]3COP(=O)(S)O[C@H]3[C@@H](O)[C@H](n4ccc(N)nc4=O)O[C@@H]3COP(=O)(S)O[C@H]3C[C@H](n4cc(C)c(=O)[nH]c4=O)O[C@@H]3COP(=O)(S)O[C@H]3[C@@H](O)[C@H](n4cnc5c(=O)[nH]c(N)nc54)O[C@@H]3COP(=O)(S)O[C@H]3C[C@H](n4cc(C)c(=O)[nH]c4=O)O[C@@H]3COP(=O)(S)O[C@H]3[C@@H](O)[C@H](n4ccc(N)nc4=O)O[C@@H]3COP(=O)(S)O[C@H]3C[C@H](n4cc(C)c(=O)[nH]c4=O)O[C@@H]3CO)O2)c(=O)[nH]c1=O (stereo partly drawn) | Dose-dependent effect |
| Cc1cn([C@H]2C[C@H](O[C@@H]3C[C@@H](O)C[C@@H](OP(=O)(S)O[C@H]4C[C@H](n5cc(C)c(=O)[nH]c5=O)O[C@@H]4COP(=O)(S)O[C@H]4[C@@H](O)[C@H](n5ccc(N)nc5=O)O[C@@H]4COP(=O)(S)O[C@H]4C[C@H](n5cc(C)c(=O)[nH]c5=O)O[C@@H]4COP(=O)(S)O[C@H]4C[C@H](n5cc(C)c(=O)[nH]c5=O)O[C@@H]4COP(=O)(S)O[C@H]4C[C@H](n5ccc6c(=O)[nH]c(N)nc65)O[C@@H]4COP(=O)(S)O[C@H]4[C@@H](O)[C@H](n5ccc(N)nc5=O)O[C@@H]4COP(=O)(S)O[C@H]4C[C@H](n5cc(C)c(=O)[nH]c5=O)O[C@@H]4COP(=O)(S)O[C@H]4[C@@H](O)[C@H](n5cnc6c(=O)[nH]c(N)nc65)O[C@@H]4COP(=O)(S)O[C@H]4C[C@H](n5cc(C)c(=O)[nH]c5=O)O[C@@H]4COP(=O)(S)O[C@H]4[C@@H](O)[C@H](n5ccc(N)nc5=O)O[C@@H]4COP(=O)(S)O[C@H]4C[C@H](n5cc(C)c(=O)[nH]c5=O)O[C@@H]4CO)C3)[C@@H](COP(=O)(S)O[C@H]3[C@@H](O)[C@H](n4ccc(N)nc4=O)O[C@@H]3COP(=O)(S)O[C@H]3C[C@H](n4cc(C)c(=O)[nH]c4=O)O[C@@H]3COP(=O)(S)O[C@H]3C[C@H](n4cc(C)c(=O)[nH]c4=O)O[C@@H]3COP(=O)(S)O[C@H]3C[C@H](n4ccc5c(=O)[nH]c(N)nc54)O[C@@H]3COP(=O)(S)O[C@H]3[C@@H](O)[C@H](n4ccc(N)nc4=O)O[C@@H]3COP(=O)(S)O[C@H]3C[C@H](n4cc(C)c(=O)[nH]c4=O)O[C@@H]3COP(=O)(S)O[C@H]3[C@@H](O)[C@H](n4cnc5c(=O)[nH]c(N)nc54)O[C@@H]3COP(=O)(S)O[C@H]3C[C@H](n4cc(C)c(=O)[nH]c4=O)O[C@@H]3COP(=O)(S)O[C@H]3[C@@H](O)[C@H](n4ccc(N)nc4=O)O[C@@H]3COP(=O)(S)O[C@H]3C[C@H](n4cc(C)c(=O)[nH]c4=O)O[C@@H]3CO)O2)c(=O)[nH]c1=O (stereo partly drawn) | Dose-dependent effect |
